ED50, UD50 and ID50 data for 17 compounds are collected here from ChEMBL document CHEMBL1122569, “Synthesis and antiinflammatory activity of [(cycloalkylmethyl)phenyl]acetic acids and related compounds” (1984).

In experiment [1] the test system is Rattus norvegicus. Put plainly: Analgesic activity on peroral administration against Scald induced pain in rat paw. The format is functional. The note with it: for ED50: Rattus norvegicus, po, read-out: ID50 (the source's name). The method, boiled down: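 Male Wister Imamichi rats (~100 g), fasted 16 h. A hind paw was scalded at 57 °C for 6 s, then restimulated at 40 °C for 5 s. Compounds at 58–0.23 mg/kg in 0.5% tragacanth were given orally 2 h after scalding. Paw-lifting time over 30 s was recorded 1 and 2 h post-dose, and the mean used for % inhibition and ID50.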

Experiment [2] relates to Rattus norvegicus. Briefly: Antiinflammatory activity on peroral administration against carrageenan paw edema. The following applies: po, read-out: ID50 (the source's name). The class given is functional. The method, boiled down: (§1)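 Compound given; 30 min later 1% carrageenan in saline injected subcutaneously into the hind-paw plantar region. Paw volume measured just before and 3 h after carrageenan. ID50 from a least-squares regression line of percent inhibition against dose.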
(In general: Carrageenan injected into the paw causes an acute inflammation.)

In experiment [3] the test system is Rattus norvegicus. Put plainly: Gastric lesion activity on peroral administration in rat. The note with it: po. The format is functional. Summed up:
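Male Wister Imamichi rats (~120 g), fasted 16 h, dosed at 20–2.5 mg/kg. Killed 3.5 h later; stomachs opened along the greater curvature and rinsed with saline. Dark brown lesions of 0.5 mm length were counted under a stereomicroscope.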

In experiment [4] the test system is Rattus norvegicus. Put plainly: Analgesic activity on peroral administration against scald induced pain in rat paw. The format is functional. The following applies: po, read-out: ID50 (the source's name). Summed up: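 Male Wister Imamichi rats (about 100 g), fasted 16 h, had one hind paw scalded in 57 °C water for 6 s, then re-dipped in 40 °C water for 5 s. Oral dosing in 0.5% tragacanth (58–0.23 mg/kg) followed 2 h after scalding. Paw-lifting time within 30 s was scored 1 and 2 h post-dose. The mean of the two readings gave percent inhibition and ID50.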

Experiment [5] has as its system Cavia porcellus. Briefly: Antipyretic activity on peroral administration against LPS-induced fever in guinea pig. The format is functional. The following applies: po, read-out: ID50 (the source's name). Summed up: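 Female Hartley guinea pigs (300–350 g), fasted 16 h. Fever induced with E. coli LPS at 1 µg/kg i.v. Compounds were dosed at 6.3–0.23 mg/kg. Rectal temperature was taken 1 and 2 h after dosing and the mean used. ID50 by least-squares regression of % inhibition on dose.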

Experiment [6] has as its system Cavia porcellus. Put plainly: Analgesic activity on peroral administration against Bradykinin induced pain in guinea pig paw. The note with it: po.
For experiment [7], the system named is Rattus norvegicus. Briefly: Antiinflammatory activity on peroral administration in rat determined by Randall-Slelitto test. The class given is functional. The note with it: po. The method, boiled down:
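Fasted male Wister Imamichi rats (60–90 g) received 20% brewer's yeast in the right hind paw. After 4 h, rats with pressure pain threshold below 10×30 g were dosed at 50–0.05 mg/kg. Animals were counted effective if the threshold rise exceeded twice the unmedicated control. ED50 by Litchfield–Wilcoxon.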

The test system of experiment [8] is Rattus norvegicus. Put plainly: Antiinflammatory activity on peroral administration against adjuvant arthritis in rat. The note with it: po, read-out: ID50 (the source's name). The class given is functional. The method, boiled down:
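Female Lewis rats (160–200 g) received complete Freund adjuvant (heat-killed M. tuberculosis, 1 mg/mL in liquid paraffin) in the right hind paw. Dosing was 5.0–0.04 mg/kg once daily, days 0–20. Injected-paw swelling was measured by water displacement (day before vs day 21), as % inhibition versus untreated control. ID50 by least-squares regression.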

The test system of experiment [9] is Rattus norvegicus. Put plainly: Antiinflammatory activity on peroral administration against carrageenan induced rat paw edema. The format is functional. The following applies: po, read-out: ID50 (the source's name). Summed up:
as §1

For the compound `CC(C(=O)O)c1ccc(CC2CCC/C2=N/O)cc1` (stereo not given), the results for the ED50 in the experiment on Rattus norvegicus [1] and in the experiment with Rattus norvegicus [2] were 4.9 mg/kg and 1.3 mg/kg, respectively.

For the compound `O=C(O)Cc1ccc(CC2CCC/C2=N/O)cc1` (stereo not given), the figures for the ED50 in the experiment with Rattus norvegicus [1] and in the experiment on Rattus norvegicus [2] were 15 mg/kg and 24.8 mg/kg, respectively.

On to `CC(C(=O)O)c1ccc(CC2CCCCC2=O)cc1` (stereo not given), for which the ED50 in the experiment with Rattus norvegicus [1] amounted to 9.1 mg/kg; in the experiment with Rattus norvegicus [2] it was 1.2 mg/kg.

With `CC(C(=O)O)c1ccc(/C=C2\CCCCCC2=O)cc1` (stereo not given), the ED50 in the experiment on Rattus norvegicus [1] and in the experiment on Rattus norvegicus [2] was > 100 mg/kg each time.

`CC(C(=O)O)c1ccc(CC2CCCCCC2=O)cc1` (stereo not given): the ED50 in the experiment with Rattus norvegicus [1] and with Rattus norvegicus [2] was > 100 mg/kg each time.

For the compound `O=C(O)Cc1ccc(CC2CCCC/C2=N/O)cc1` (stereo not given), the values for the ED50 in the experiment on Rattus norvegicus [1] and in the experiment with Rattus norvegicus [2] were 31.1 mg/kg and 23.5 mg/kg, respectively.

With `CC(C(=O)O)c1ccc(CC2CCCC2)cc1` (stereo not given), the ED50 in the experiment on Rattus norvegicus [1] was 5.1 mg/kg; in the experiment on Rattus norvegicus [2] it was > 100 mg/kg.

As for `CC(C(=O)O)c1ccc(CC2CCCC/C2=N/O)cc1` (stereo not given), the ED50 in the experiment on Rattus norvegicus [1] amounted to 3.6 mg/kg; with Rattus norvegicus [2] it was 1.4 mg/kg.

On to `O=C(O)Cc1ccc(CC2CCCC2=O)cc1` (stereo not given), for which the ED50 in the experiment on Rattus norvegicus [1] was 23 mg/kg; in the experiment with Rattus norvegicus [2], 9.1 mg/kg.

As to `CC(C(=O)O)c1ccc(/C=C2\CCCC2=O)cc1` (stereo not given), the ED50 in the experiment on Rattus norvegicus [1] was found to be 1.3 mg/kg; in the experiment with Rattus norvegicus [2], 1.5 mg/kg.

For `CC(C(=O)O)c1ccc(CC2CCCCC/C2=N/O)cc1` (stereo not given), the ED50 with Rattus norvegicus [1] and with Rattus norvegicus [2] was > 100 mg/kg throughout.

On to `O=C(O)Cc1ccc(CC2CCCCC2=O)cc1` (stereo not given), for which the ED50 was 53.8 mg/kg in the experiment on Rattus norvegicus [1] and 45.7 mg/kg with Rattus norvegicus [2].

`CC(C)Cc1ccc(C(C)C(=O)O)cc1` (stereo not given) [IBUPROFEN]: in the experiment on Rattus norvegicus [1], the ED50 stood at 15.9 mg/kg.

The compound `COc1ccc2c(c1)c(CC(=O)O)c(C)n2C(=O)c1ccc(Cl)cc1` [INDOMETHACIN] returned a UD50 in the experiment on Rattus norvegicus [3] of 6.4 mg/kg. The ED50 in the experiment on Rattus norvegicus [4] stood at 3.5 mg/kg; with Rattus norvegicus [1], 3.5 mg/kg; with Cavia porcellus [5], 9.5 mg/kg; in the experiment on Cavia porcellus [6], 8.3 mg/kg; in the experiment on Rattus norvegicus [2], 2.2 mg/kg; in the experiment on Rattus norvegicus [7], 2.8 mg/kg.

In the experiment on Rattus norvegicus [3], `CC(C(=O)[O-])c1ccc(CC2CCCC2=O)cc1.[Na+]` (stereo not given) [LOXOPROFEN SODIUM] had a UD50 of 16.1 mg/kg. The ED50 came out at 0.59 mg/kg in the experiment on Rattus norvegicus [8]; 0.76 mg/kg with Rattus norvegicus [1]; 0.76 mg/kg with Cavia porcellus [5]; 0.4 mg/kg with Cavia porcellus [6]; 1.2 mg/kg in the experiment on Rattus norvegicus [2]; 0.13 mg/kg with Rattus norvegicus [7].

Regarding `CC(C(=O)O)c1ccc(CC2CCCC2=O)cc1` (stereo not given) [LOXOPROFEN], the values for the ED50 in the experiment with Rattus norvegicus [1] and with Rattus norvegicus [2] were 0.8 mg/kg and 1.7 mg/kg, respectively.

Regarding `CC(C(=O)O)c1ccc(/C=C2\CCCCC2=O)cc1` (stereo not given) [PELUBIPROFEN], in the experiment with Rattus norvegicus [3], the UD50 turned out to be 14.3 mg/kg. For the same compound, the ED50 in the experiment with Rattus norvegicus [8] was determined as 0.06 mg/kg; with Rattus norvegicus [9], 1.2 mg/kg; in the experiment on Rattus norvegicus [1] it was 1.8 mg/kg; in the experiment on Cavia porcellus [5] it was 1.5 mg/kg; in the experiment on Cavia porcellus [6] it was 4.5 mg/kg; with Rattus norvegicus [2], 0.9 mg/kg. The ED50 in the experiment on Rattus norvegicus [7] turned out to be 0.94 mg/kg. In the experiment on Rattus norvegicus [1], the ID50 came to 1.7 mg/kg.
